The results in this text go back to ChEMBL document CHEMBL4270576, “Discovery of a benzenesulfonamide-based dual inhibitor of microsomal prostaglandin E2 synthase-1 and 5-lipoxygenase that favorably modulates lipid mediator biosynthesis in inflammation” (Eur J Med Chem, 2018).

Assay [1] deals with T1, Polyunsaturated fatty acid 5-lipoxygenase (Homo sapiens) (UniProt P09917).
T1 sequence (whole entry): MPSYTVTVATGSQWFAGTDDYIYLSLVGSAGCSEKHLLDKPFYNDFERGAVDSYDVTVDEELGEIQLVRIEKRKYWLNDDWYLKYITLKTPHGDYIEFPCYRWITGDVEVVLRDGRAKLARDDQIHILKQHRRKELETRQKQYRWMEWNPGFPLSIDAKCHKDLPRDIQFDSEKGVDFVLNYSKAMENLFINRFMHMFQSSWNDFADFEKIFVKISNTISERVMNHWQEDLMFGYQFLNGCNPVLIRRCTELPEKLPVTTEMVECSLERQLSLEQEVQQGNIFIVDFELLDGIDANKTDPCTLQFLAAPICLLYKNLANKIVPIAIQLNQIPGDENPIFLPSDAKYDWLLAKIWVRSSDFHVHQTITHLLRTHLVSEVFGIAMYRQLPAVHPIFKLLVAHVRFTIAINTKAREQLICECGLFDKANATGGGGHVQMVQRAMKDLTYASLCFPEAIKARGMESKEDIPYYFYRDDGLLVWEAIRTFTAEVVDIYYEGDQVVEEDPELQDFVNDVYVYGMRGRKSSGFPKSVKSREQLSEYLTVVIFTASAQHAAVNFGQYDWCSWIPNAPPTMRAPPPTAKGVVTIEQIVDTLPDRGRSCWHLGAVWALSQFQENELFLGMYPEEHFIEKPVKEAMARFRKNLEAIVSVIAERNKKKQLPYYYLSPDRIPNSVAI
Briefly: Inhibition of recombinant human 5-LO binding to FLAP expressed in HEK293 cells at 10 uM after 1 hr by DAPI staining-based immunofluorescence microscopic analysis. Format: cell-based. The procedure, abridged: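 HEK293 cells stably expressing 5-LO/FLAP, treated with 10 µM compound for 10 min and then 2.5 µM A23187 for 20 min at 37 °C, fixed, and probed with anti-5-LO/anti-FLAP primaries. This was followed by oligonucleotide-linked secondaries (1 h, 37 °C), ligation, rolling-circle amplification and DAPI nuclear stain. Proximity ligation signals counted microscopically in 100 cells from three experiments.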

For assay [2], the species on record is Homo sapiens. The assay is described as follows: Modulation of LO-mediated RvD2 level in human M2 macrophages derived from IL4-polarized human monocyte derived macrophages at 3 uM preincubated for 15 mins followed by Escherichia coli (O6:K2:H1) challenge for 90 mins by LC-MS/MS analysis. The procedure, abridged: (§1)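 Monocytes differentiated 6 days with M-CSF (20 ng/ml), then polarized 48 h with IL-4 20 ng/ml (M2). Cells (2 × 10^6) in PBS/1 mM CaCl2 pre-incubated 15 min at 37 °C with 3 µM compound or 0.1% DMSO, then challenged with E. coli O6:K2:H1 (1:50) for 90 min. Lipid mediators extracted by SPE with deuterated internal standards and quantified by UPLC-MS/MS as % of vehicle.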

Assay [3] deals with T2, Polyunsaturated fatty acid lipoxygenase ALOX12 (Homo sapiens) (UniProt P18054).
T2 sequence (whole entry): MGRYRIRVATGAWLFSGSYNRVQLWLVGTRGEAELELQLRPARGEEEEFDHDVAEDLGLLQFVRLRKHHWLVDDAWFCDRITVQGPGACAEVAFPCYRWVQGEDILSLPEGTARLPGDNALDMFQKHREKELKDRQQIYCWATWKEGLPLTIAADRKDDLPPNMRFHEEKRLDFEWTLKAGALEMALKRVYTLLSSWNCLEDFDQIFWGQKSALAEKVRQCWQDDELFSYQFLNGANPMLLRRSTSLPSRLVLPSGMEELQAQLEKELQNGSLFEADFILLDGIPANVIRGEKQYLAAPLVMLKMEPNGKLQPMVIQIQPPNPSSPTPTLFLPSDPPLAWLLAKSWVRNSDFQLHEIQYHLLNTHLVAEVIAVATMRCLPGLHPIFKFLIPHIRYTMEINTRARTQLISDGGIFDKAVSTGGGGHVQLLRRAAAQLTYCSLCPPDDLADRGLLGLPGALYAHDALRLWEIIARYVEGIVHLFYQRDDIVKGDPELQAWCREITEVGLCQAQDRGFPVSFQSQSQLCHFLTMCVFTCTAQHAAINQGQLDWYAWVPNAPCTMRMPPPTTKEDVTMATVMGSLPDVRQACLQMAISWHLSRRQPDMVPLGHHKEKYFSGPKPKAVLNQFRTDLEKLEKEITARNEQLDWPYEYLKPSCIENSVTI
The assay is described as follows: Modulation of 12-LO-mediated 12-HETE level in human M2 macrophages derived from IL4-polarized human monocyte derived macrophages at 3 uM preincubated for 15 mins followed by Escherichia coli (O6:K2:H1) challenge for 90 mins by LC-MS/MS analysis. Put shortly: as §1

In another assay the test system is Mus musculus. Briefly: Antiinflammatory activity in zymosan induced CD-1 mouse model of inflammation assessed as reduction in leukocyte recruitment in air pouch at 10 mg/kg, ip preincubated for 30 mins followed by zymosan challenge and measured after 4 hrs by trypan blue staining-based burker's chamber method. Format: functional, organism-based. The procedure, abridged: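 Air pouch formed by s.c. injection of 2.5 mL sterile air in CD-1 mice; on day 6, 10 mg/kg i.p. (2% DMSO/saline) given 30 min before 1 ml 1% w/v zymosan into the pouch. After 4 h, exudate collected with 1 ml saline and centrifuged; leukocytes counted in Burker chamber; LTB4 in supernatant by ELISA (ng/mL). n=6 mice per group.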

The species entered for assay [4] is Homo sapiens. The assay is described as follows: Modulation of LO-mediated PD1 level in human M2 macrophages derived from IL4-polarized human monocyte derived macrophages at 3 uM preincubated for 15 mins followed by Escherichia coli (O6:K2:H1) challenge for 90 mins by LC-MS/MS analysis. Put shortly:
as §1

The species named for assay [5] is Homo sapiens. Briefly: Modulation of LO-mediated 5,15-DiHETE level in human M2 macrophages derived from IL4-polarized human monocyte derived macrophages at 3 uM preincubated for 15 mins followed by Escherichia coli (O6:K2:H1) challenge for 90 mins by LC-MS/MS analysis. Put shortly: as §1
Assay [6] is filed under the species Homo sapiens. The assay is described as follows: Modulation of LO-mediated RvE3 level in human M2 macrophages derived from IL4-polarized human monocyte derived macrophages at 3 uM preincubated for 15 mins followed by Escherichia coli (O6:K2:H1) challenge for 90 mins by LC-MS/MS analysis. Put shortly: as §1
Assay [7] is filed under the species Homo sapiens. Briefly: Modulation of LO-mediated MaR1 level in human M2 macrophages derived from IL4-polarized human monocyte derived macrophages at 3 uM preincubated for 15 mins followed by Escherichia coli (O6:K2:H1) challenge for 90 mins by LC-MS/MS analysis. The procedure, abridged: as §1

SMILES strings stand for the structures. Calls of active or inactive are those of the source. The calls are words filed in the database; no cut-off is given here.

For the compound `O=C(O)c1ccc(N(Cc2cccc(OCc3ccccc3)c2)S(=O)(=O)c2ccc(-c3ccccc3)cc2)cc1`, the inhibition entry in assay [1] is “Active”. The Activity in the assay filed under Homo sapiens [2] was determined as 128%; in assay [3], 151%; in the assay filed under Homo sapiens [4] it was 110%; in the assay filed under Homo sapiens [5], 122%; in the assay listed under Homo sapiens [6], 121%; in the assay filed under Homo sapiens [7], 141%. For the same compound, the outcome in the assay with Mus musculus was Active.
